Reference: ChEMBL document CHEMBL5329183, “Naphthylthiazoles: a class of broad-spectrum antifungals” (RSC Med Chem, 2023)
Values after ≈ are worked out from the molar mass of the structure shown.

Columns and labels:
Staphylococcus aureus = experiment: Antibacterial activity against Methicillin-resistant Staphylococcus aureus USA300 assessed as inhibition of bacterial growth; format: functional
Clostridioides difficile = experiment: Antibacterial activity against Clostridium difficile ATCC BAA1870 assessed as inhibition of bacterial growth; format: functional
Escherichia coli [1] = experiment: Antibacterial activity against Escherichia coli JW55031 harboring tolC mutant assessed as inhibition of bacterial growth; format: functional
Escherichia coli [2] = experiment: Antibacterial activity against wild type Escherichia coli BW25113 assessed as inhibition of bacterial growth; format: functional
Candida albicans = experiment: Antifungal activity against wild type Candida albicans SC5314 assessed as inhibition of fungal growth; format: functional
[Candida] auris = Antifungal activity against Candida auris 382 assessed as inhibition of fungal growth incubated for 24 hrs by broth microdilution method; format: functional; conditions: Candidozyma auris
Procedure, shortened: (§1)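 Clinical isolate; CLSI broth microdilution over a range of concentrations (media listed: RPMI 1640, MOPS, YPD). MIC taken as lowest concentration giving 50% growth inhibition after 24 h at 35 °C.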

Nakaseomyces glabratus [3] = experiment: Antifungal activity against Candida glabrata ATCC 66032 assessed as inhibition of fungal growth incubated for 24 hrs by broth microdilution method; format: functional; procedure, shortened: as §1
Nakaseomyces glabratus [4] = experiment: Antifungal activity against Candida glabrata ATCC MYA2950 assessed as inhibition of fungal growth incubated for 24 hrs by broth microdilution method; format: functional; procedure, shortened: as §1
Aspergillus fumigatus = experiment: Antifungal activity against Aspergillus fumigatus NR 35304 assessed as inhibition of fungal growth incubated for 24 hrs by broth microdilution method; format: functional
Procedure, shortened: (§2)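 Broth microdilution per CLSI guidelines against clinical isolates, incubated at 35 °C for 24 h (Candida, Aspergillus) or 48 h (Cryptococcus). MIC was the lowest concentration giving 50% growth inhibition.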

Cryptococcus neoformans [5] = experiment: Antifungal activity against Cryptococcus neoformans NR 48770 assessed as inhibition of fungal growth incubated for 48 hrs by broth microdilution method; format: functional
Procedure, shortened: (§3)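 Clinical isolate; CLSI broth microdilution over a range of concentrations (media listed: RPMI 1640, MOPS, YPD). MIC read as lowest concentration inhibiting growth by 50% after 48 h incubation at 35 °C.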

Cryptococcus neoformans [6] = experiment: Antifungal activity against Cryptococcus neoformans NR 41299 assessed as inhibition of fungal growth incubated for 48 hrs by broth microdilution method; format: functional; procedure, shortened: as §3
Cryptococcus neoformans [7] = experiment: Antifungal activity against Cryptococcus neoformans NR 48767 assessed as inhibition of fungal growth incubated for 48 hrs by broth microdilution method; format: functional; procedure, shortened: as §3
[8] = Antifungal activity against Cryptococcus gattii NR 43209 assessed as inhibition of fungal growth incubated for 48 hrs by broth microdilution method; format: functional, Cryptococcus gattii VGI; procedure, shortened: as §2
[9] = Antifungal activity against Cryptococcus gattii NR 43216 assessed as inhibition of fungal growth incubated for 48 hrs by broth microdilution method; format: functional, Cryptococcus gattii VGI; procedure, shortened: as §2
Caco-2 = experiment: Cytotoxicity against human Caco-2 cells assessed as inhibition of cell viability at 128 ug/ml incubated for 2 hrs by MTS assay; format: toxicity, cell-based; conditions: caco-2, 2 h, dose 128 µg/ml
Procedure, shortened: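 Caco-2 cells were grown in DMEM with 10% FBS, 1× nonessential amino acids and penicillin–streptomycin, then treated with 32, 64 and 128 μg mL−1 for 2 h at 37 °C, 5% CO2, in triplicate. MTS was added for 3 h and OD490 read. Viability was expressed as % of DMSO control (mean ± SD).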

Vero = experiment: Cytotoxicity against African green monkey Vero cells assessed as inhibition of cell viability at 128 ug/ml incubated for 2 hrs by MTS assay; format: toxicity, cell-based; conditions: chlorocebus sabaeus, dose 128 µg/ml
Procedure, shortened: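 Vero cells were grown in MEM with 10% FBS, 1 mM sodium pyruvate and penicillin–streptomycin, then exposed to compounds for 2 h at 37 °C, 5% CO2, in triplicate. MTS was added for 3 h and OD490 read. Viability was expressed as % of DMSO-matched controls (mean ± SD).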

[10] = Selectivity ratio of CC50 for cytotoxicity against human Caco-2 cells to MIC for antifungal activity against Cryptococcus neoformans NR 41298; format: toxicity, cell-based
[11] = Selectivity ratio of CC50 for cytotoxicity against human Caco-2 cells to MIC for antifungal activity against Cryptococcus neoformans NR 41300; format: toxicity, cell-based
[12] = Selectivity ratio of CC50 for cytotoxicity against human Caco-2 cells to MIC for antifungal activity against Cryptococcus neoformans NR 41299; format: toxicity, cell-based
[13] = Selectivity ratio of CC50 for cytotoxicity against human Caco-2 cells to MIC for antifungal activity against Cryptococcus neoformans NR 48771; format: toxicity, cell-based
[14] = Selectivity ratio of CC50 for cytotoxicity against human Caco-2 cells to MIC for antifungal activity against Cryptococcus gattii NR 43210; format: toxicity, cell-based
[15] = Selectivity ratio of CC50 for cytotoxicity against African green monkey Vero cells to MIC for antifungal activity against Cryptococcus neoformans NR 41298; format: toxicity, cell-based
[16] = Selectivity ratio of CC50 for cytotoxicity against African green monkey Vero cells to MIC for antifungal activity against Cryptococcus neoformans NR 41299; format: toxicity, cell-based
[17] = Selectivity ratio of CC50 for cytotoxicity against African green monkey Vero cells to MIC for antifungal activity against Cryptococcus neoformans NR 48767; format: toxicity, cell-based
[18] = Selectivity ratio of CC50 for cytotoxicity against African green monkey Vero cells to MIC for antifungal activity against Cryptococcus neoformans NR 48773; format: toxicity, cell-based
[19] = Selectivity ratio of CC50 for cytotoxicity against African green monkey Vero cells to MIC for antifungal activity against Cryptococcus gattii NR 43213; format: toxicity, cell-based
[20] = Selectivity ratio of CC50 for cytotoxicity against African green monkey Vero cells to MIC for antifungal activity against Cryptococcus gattii NR 43214; format: toxicity, cell-based
Lactobacillus gasseri = experiment: Antibacterial activity against Lactobacillus gasseri HM400 assessed as inhibition of bacterial growth; format: toxicity, organism-based
Cryptococcus neoformans [21] = experiment: Antibiofilm activity against Cryptococcus neoformans NR 41300 assessed as inhibition of biofilm formation at 0.5xMIC measured after 48 hrs by crystal violet staining based analysis; format: functional
Procedure, shortened: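 Overnight C. neoformans was washed twice in PBS and adjusted to 105 cells per mL in RPMI. Cells were exposed to compound at 0.5 × MIC for 48 h at 35 °C. Biofilm was rinsed, dried, stained with 0.1% crystal violet, and the dye extracted with glacial acetic acid; OD595 readout.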

J774 = experiment: Cytotoxicity against mouse J774 cells assessed as reduction in cell viability at 64 ug/ml measured after 24 hrs by MTS assay; format: toxicity, cell-based; conditions: j774, 24 h, dose 64 µg/ml
Procedure, shortened: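 J774 murine macrophages were grown in DMEM with 10% FBS and exposed to compounds for 24 h at 37 °C, 5% CO2. After 3 h with MTS, OD490 was read. Viability was expressed relative to DMSO-matched controls.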

Cryptococcus neoformans [22] = experiment: Anti-cryptococcal activity against Cryptococcus neoformans NR 41300 infected in mouse J774 cells assessed as log reduction of intracellular fungal colony forming unit at 4 ug/ml measured after 24 hrs; format: functional; conditions: dose 4 µg/ml
Procedure, shortened: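 C. neoformans NR-41300 was grown 48 h in YPD, washed, and used to infect J774 macrophages at MOI ~100:1 for 1 h, followed by PBS washes. Compounds at 4 μg mL−1 (triplicate) were applied for 22 h at 37 °C, 5% CO2. Extracellular yeast were killed with amphotericin B 1 μg mL−1 for 1 h. Cells were lysed in 0.1% Triton X-100 and plated on YPD agar for 48 h at 37 °C; readout log10 CFU mL−1.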

| SMILES | MIC (Staphylococcus aureus) [µg/mL] | MIC (Clostridioides difficile) [µg/mL] | MIC (Escherichia coli [1]) [µg/mL] | MIC (Escherichia coli [2]) [µg/mL] | MIC (Candida albicans) [µg/mL] | MIC ([Candida] auris) [µg/mL] | MIC (Nakaseomyces glabratus [3]) [µg/mL] | MIC (Nakaseomyces glabratus [4]) [µg/mL] | MIC (Aspergillus fumigatus) [µg/mL] | MIC (Cryptococcus neoformans [5]) [µg/mL] | MIC (Cryptococcus neoformans [6]) [µg/mL] | MIC (Cryptococcus neoformans [7]) [µg/mL] | MIC [8] [µg/mL] | MIC [9] [µg/mL] | Activity (Caco-2) | Activity (Vero) | selectivity ratio [10] | selectivity ratio [11] | selectivity ratio [12] | selectivity ratio [13] | further results |
| --- | --- | --- | --- | --- | --- | --- | --- | --- | --- | --- | --- | --- | --- | --- | --- | --- | --- | --- | --- | --- | --- |
| Cc1nc(-c2ccc3ccccc3c2)sc1-c1nnc(N[C@@H]2CCCC[C@H]2N)o1 (relative stereo) | 64 (≈ 158 µM) | 32 (≈ 78.9 µM) | > 64 | > 64 | 1 (≈ 2.47 µM) | 2 (≈ 4.93 µM) | 1 (≈ 2.47 µM) | 1 (≈ 2.47 µM) | 4 (≈ 9.86 µM) | 1 (≈ 2.47 µM) | 1 (≈ 2.47 µM) | 2 (≈ 4.93 µM) | 1 (≈ 2.47 µM) | 2 (≈ 4.93 µM) | Non-Toxic | Non-Toxic | 64 | 64 | 64 | 64 | selectivity ratio [14]: 64; selectivity ratio [15]: 64; selectivity ratio [16]: 64; selectivity ratio [17]: 64; selectivity ratio [18]: 64; selectivity ratio [19]: 64; selectivity ratio [20]: 64; MIC (Lactobacillus gasseri): > 128 µg/mL; growth inhibition (GI) (Cryptococcus neoformans [21]): ~56%; Activity (J774): Non-Toxic; Activity (Cryptococcus neoformans [22]): 0.66 log10CFU/ml |
| Cc1nc(-c2ccc3ccccc3c2)sc1-c1nnc(N[C@@H]2CCCC[C@@H]2N)o1 (relative stereo) | > 64 | 64 (≈ 158 µM) | > 64 | > 64 | 1 (≈ 2.47 µM) | 2 (≈ 4.93 µM) | 1 (≈ 2.47 µM) | 0.5 (≈ 1.23 µM) | 4 (≈ 9.86 µM) | 1 (≈ 2.47 µM) | 2 (≈ 4.93 µM) | 2 (≈ 4.93 µM) | 1 (≈ 2.47 µM) | 2 (≈ 4.93 µM) | Non-Toxic | Non-Toxic | 64 | 64 | 64 | 64 | selectivity ratio [14]: 64; selectivity ratio [15]: 64; selectivity ratio [16]: 64; selectivity ratio [17]: 64; selectivity ratio [18]: 64; selectivity ratio [19]: 64; selectivity ratio [20]: 64; MIC (Lactobacillus gasseri): > 128 µg/mL; growth inhibition (GI) (Cryptococcus neoformans [21]): ~53%; Activity (J774): Non-Toxic; Activity (Cryptococcus neoformans [22]): 1.04 log10CFU/ml |
